# Active and inactive are the calls of the source. No cut-off for these calls is given here.
# Columns and labels:
# [1] = tested on: Staphylococcus epidermidis; assay: Antibacterial activity against Staphylococcus epidermidis ATCC 12228 assessed as growth inhibition; type: functional
# How it was run: (§1)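 In vitro antibacterial test against each listed strain. Activity is reported as MIC (μM), with ciprofloxacin as the positive control.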
# Pseudomonas putida = assay: Antibacterial activity against Pseudomonas putida ATCC 17848 assessed as growth inhibition; type: functional; how it was run: as §1
# Vibrio parahaemolyticus = assay: Antibacterial activity against Vibrio parahaemolyticus ATCC 17802 assessed as growth inhibition; type: functional; how it was run: as §1
# Staphylococcus aureus = assay: Antibacterial activity against Staphylococcus aureus ATCC 27154 assessed as growth inhibition; type: functional; how it was run: as §1
# HL-60 = assay: Cytotoxicity against human HL60 cells assessed as inhibition of cell viability by MTT assay; type: functional, cell-based
# Vibrio anguillarum = assay: Antibacterial activity against Vibrio anguillarum ATCC 19019 assessed as growth inhibition; type: functional; how it was run: as §1
# K562 = assay: Cytotoxicity against human K562 cells assessed as inhibition of cell viability by MTT assay; type: functional, cell-based
# [2] = tested on: Staphylococcus epidermidis; assay: Ratio of ciprofloxacin MIC to compound MIC for Staphylococcus epidermidis ATCC 12228; type: functional
# Micrococcus = assay: Antibacterial activity against Micrococcus tetragenus ATCC 13623 assessed as growth inhibition; type: functional, organism-based; how it was run: as §1
# Bacillus cereus = assay: Antibacterial activity against Bacillus cereus ACCC 11077 assessed as growth inhibition; type: functional, organism-based; how it was run: as §1
# Escherichia coli = assay: Antibacterial activity against Escherichia coli ATCC 25922 assessed as growth inhibition; type: functional, organism-based; how it was run: as §1
SMILES,MIC [1] [µM],MIC (Pseudomonas putida) [µM],MIC (Vibrio parahaemolyticus) [µM],MIC (Staphylococcus aureus) [µM],IC50 (HL-60) [µM],MIC (Vibrio anguillarum) [µM],IC50 (K562) [µM],Ratio [2],growth inhibition (GI) [1],growth inhibition (GI) (Pseudomonas putida),growth inhibition (GI) (Vibrio parahaemolyticus),growth inhibition (GI) (Micrococcus),growth inhibition (GI) (Staphylococcus aureus),growth inhibition (GI) (Vibrio anguillarum),growth inhibition (GI) (Bacillus cereus),growth inhibition (GI) (Escherichia coli)
COc1cc(C)cc(Oc2cc(C)cc(OC)c2O)c1O,> 100,> 100,> 100,100,> 10,100,> 10,–,–,–,–,–,–,–,–,–
COC(=O)c1c(C)cc(Oc2cc(C)cc(O)c2)cc1O,2.71,21.7,21.7,10.9,> 10,21.7,5.94,–,–,–,–,–,–,–,–,–
COC(=O)c1c(C)c(Br)c(Oc2c(Br)c(C)c(Br)c(O)c2Br)c(Br)c1O,100,> 100,> 100,100,–,9.23,–,–,–,–,–,–,–,–,–,–
CC(=O)Oc1cc(C)cc(Oc2cc(C)cc(O)c2)c1,100,100,100,> 100,–,46,–,–,–,–,–,–,–,–,–,–
CC(=O)Oc1cc(C)cc(Oc2cc(C)cc(OC(C)=O)c2)c1,> 100,> 100,> 100,> 100,–,> 100,–,–,–,–,–,–,–,–,–,–
CCCCCOc1cc(C)cc(Oc2cc(C)cc(O)c2)c1,20.8,10.4,10.4,20.8,–,10.4,–,–,–,–,–,–,–,–,–,–
CCCCCOc1cc(C)cc(Oc2cc(C)cc(OCCCCC)c2)c1,> 100,> 100,100,> 100,–,> 100,–,–,–,–,–,–,–,–,–,–
CCCOc1cc(C)cc(Oc2cc(C)cc(O)c2)c1,46,100,2.87,46,–,23,–,–,–,–,–,–,–,–,–,–
Cc1cc(O)cc(Oc2cc(C)cc(OC(=O)c3ccccc3)c2)c1,18.7,> 100,18.7,> 100,–,> 100,–,–,–,–,–,–,–,–,–,–
Cc1c(Br)c(O)c(Br)c(Oc2c(Br)c(C)c(Br)c(O)c2Br)c1Br,0.556,1.11,1.11,1.11,–,1.11,–,5,–,–,–,–,–,–,–,–
C=CC(C)(C)[C@]1(C[C@@H]2NC(=O)[C@@]3(OC)CCCN3C2=O)C(=O)Nc2c1ccc1c2C=CC(C)(C)O1,–,–,–,–,> 10,–,> 10,–,inactive,inactive,inactive,inactive,inactive,inactive,inactive,inactive
C=CC(C)(C)[C@]1(C[C@@H]2NC(=O)[C@@]3(O)CCCN3C2=O)C(=O)Nc2c1ccc1c2C=CC(C)(C)O1,–,–,–,–,> 10,–,> 10,–,inactive,inactive,inactive,inactive,inactive,inactive,inactive,inactive
O=C(O)c1cn(C2CC2)c2cc(N3CCNCC3)c(F)cc2c1=O [CIPROFLOXACIN],–,0.195,0.195,0.78,–,0.0975,–,–,–,–,–,–,–,–,–,–
Cc1cc(O)cc(Oc2cc(C)cc(O)c2O)c1 [CORDYOL C],100,100,100,100,> 10,100,> 10,–,–,–,–,–,–,–,–,–
COc1cc(C)cc(Oc2cc(C)cc(OC)c2OC)c1O [CORDYOL D],> 100,> 100,> 100,> 100,> 10,> 100,> 10,–,–,–,–,–,–,–,–,–
COc1cc(C)cc(Oc2cc(C)cc(O)c2)c1 [CORDYOL E],25.6,51.2,51.2,51.2,> 10,25.6,> 10,–,–,–,–,–,–,–,–,–
C=CC(C)(C)[C@]1(C[C@@H]2NC(=O)C3=CCCN3C2=O)C(=O)Nc2c1ccc1c2C=CC(C)(C)O1 [DEHYDRONOTOAMIDE C],–,–,–,–,> 10,–,> 10,–,inactive,inactive,inactive,inactive,inactive,inactive,inactive,inactive
Cc1cc(O)cc(Oc2cc(C)cc(O)c2)c1 [DIORCINOL],27.2,100,100,54.3,> 10,100,> 10,–,–,–,–,–,–,–,–,–
CC1(C)C=Cc2c(ccc3c2NC(=O)[C@@]32C[C@@]34NC(=O)[C@]5(CCCN5C3=O)C[C@H]4C2(C)C)O1 [NOTOAMIDE B],–,–,–,–,> 10,–,> 10,–,inactive,inactive,inactive,inactive,inactive,inactive,inactive,inactive
C=CC(C)(C)[C@]1(C[C@@H]2NC(=O)[C@@H]3CCCN3C2=O)C(=O)Nc2c1ccc1c2C=CC(C)(C)O1 [NOTOAMIDE C],–,–,–,–,> 10,–,> 10,–,inactive,inactive,inactive,inactive,inactive,inactive,inactive,inactive
C=CC(C)(C)[C@]1(C[C@@H]2NC(=O)[C@]3(O)CCCN3C2=O)C(=O)Nc2c1ccc1c2C=CC(C)(C)O1 [NOTOAMIDE M],–,–,–,–,> 10,–,> 10,–,inactive,inactive,inactive,inactive,inactive,inactive,inactive,inactive
C=CC(C)(C)[C@]1(C[C@@H]2NC(=O)[C@]3(OC)CCCN3C2=O)C(=O)Nc2c1ccc1c2C=CC(C)(C)O1 [NOTOAMIDE Q],–,–,–,–,> 10,–,> 10,–,inactive,inactive,inactive,inactive,inactive,inactive,inactive,inactive
CC1(C)C=Cc2c(ccc3c4c([nH]c23)C(C)(C)[C@@H]2C[C@]35CCCN3C(=O)[C@@]2(C4)NC5=O)O1 [STEPHACIDIN A],14.5,> 100,> 100,> 100,> 10,> 100,> 10,–,–,–,–,–,–,–,–,–

# From ChEMBL document CHEMBL2331366, “Bioactive indole alkaloids and phenyl ether derivatives from a marine-derived Aspergillus sp. Fungus” (J Nat Prod, 2013)
